Test results published in ChEMBL document CHEMBL1153479, “C29 sterols with a cyclopropane ring at C-25 and 26 from the Vietnamese marine sponge Ianthella sp. and their anticancer properties” (Bioorg Med Chem Lett, 2009).
Activity calls are given as the source filed them. No cut-off for these calls is given here.

Tests used:
[1] = system: A549; assay: Cytotoxicity against human A549 cells by MTT assay; format: functional, cell-based
In short: (§1)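 Cytotoxicity was read by MTT assay on human tumour lines: A549 lung, HT-29 colon, MCF-7 breast, SK-OV-3 ovary, and HL-60 and U937 leukaemia. Results are given as IC50 (μM), with values below 100 μM counted as active. A positive control was included.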

[2] = system: HL-60; assay: Cell cycle distribution in human HL60 cells assessed as cell cycle accumulation at sub-G1 phase at 19.9 uM after 12 hrs by flow cytometry; format: functional
In short: (§2)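 HL-60 cells exposed for 6, 12 or 24 h, then washed twice in PBS and fixed in 70% ethanol (30 min, 4°C). After a PBS rinse they were stained in the dark with 50 μg/mL propidium iodide plus 50 μg/mL RNase A (30 min, 37°C). DNA content was read by flow cytometry, and the sub-G1 hypodiploid fraction was taken from the DNA histograms.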

[3] = system: HL-60; assay: Cytotoxicity against human HL60 cells by MTT assay; format: functional, cell-based; in short: as §1
[4] = system: U-937; assay: Cytotoxicity against human U937 cells by MTT assay; format: functional, cell-based; in short: as §1
[5] = system: HL-60; assay: Induction of apoptosis in human HL60 cells assessed as increase in number of apoptotic body with condensed and fragmented nuclei at 19.9 uM after 6 to 24 hrs by H33342 staining method; format: functional, cell-based
In short: (§3)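 HL-60 cells at 3×10^5 cells/mL were exposed for 6, 12 and 24 h, washed twice with PBS and stained with 1 mg/mL Hoechst 33342 (30 min, 37°C). Apoptotic bodies, seen as condensed and fragmented nuclei, were scored by fluorescence microscopy at ×400.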

[6] = system: SK-OV-3; assay: Cytotoxicity against human SKOV3 cells by MTT assay; format: functional, cell-based; in short: as §1
[7] = system: HL-60; assay: Cell cycle distribution in human HL60 cells assessed as cell cycle accumulation at sub-G1 phase at 19.9 uM after 6 hrs by flow cytometry; format: functional; in short: as §2
[8] = system: HT-29; assay: Cytotoxicity against human HT-29 cells by MTT assay; format: functional, cell-based; in short: as §1
[9] = system: HL-60; assay: Cell cycle distribution in human HL60 cells assessed as cell cycle accumulation at sub-G1 phase at 19.9 uM after 24 hrs by flow cytometry; format: functional; in short: as §2
[10] = system: MCF7; assay: Cytotoxicity against human MCF7 cells by MTT assay; format: functional, cell-based; in short: as §1
[11] = system: HL-60; assay: Cell cycle distribution in human HL60 cells assessed as cell cycle accumulation at sub-G1 phase at 21.3 uM after 6 hrs by flow cytometry; format: functional; in short: as §2
[12] = system: HL-60; assay: Cell cycle distribution in human HL60 cells assessed as cell cycle accumulation at sub-G1 phase at 21.3 uM after 24 hrs by flow cytometry; format: functional; in short: as §2
[13] = system: HL-60; assay: Induction of apoptosis in human HL60 cells assessed as increase in number of apoptotic body with condensed and fragmented nuclei at 21.3 uM after 6 to 24 hrs by H33342 staining method; format: functional, cell-based; in short: as §3
[14] = system: HL-60; assay: Cell cycle distribution in human HL60 cells assessed as cell cycle accumulation at sub-G1 phase at 21.3 uM after 12 hrs by flow cytometry; format: functional; in short: as §2
[15] = system: HL-60; assay: Cell cycle distribution in human HL60 cells assessed as cell cycle accumulation at sub-G1 phase at 21.5 uM after 12 hrs by flow cytometry; format: functional; in short: as §2
[16] = system: HL-60; assay: Induction of apoptosis in human HL60 cells assessed as increase in number of apoptotic body with condensed and fragmented nuclei at 21.5 uM after 6 to 24 hrs by H33342 staining method; format: functional, cell-based; in short: as §3
[17] = system: HL-60; assay: Cell cycle distribution in human HL60 cells assessed as cell cycle accumulation at sub-G1 phase at 21.5 uM after 24 hrs by flow cytometry; format: functional; in short: as §2
[18] = system: HL-60; assay: Cell cycle distribution in human HL60 cells assessed as cell cycle accumulation at sub-G1 phase at 21.5 uM after 6 hrs by flow cytometry; format: functional; in short: as §2

Row | SMILES | IC50 [1] [µM] | Activity [2] [%] | IC50 [3] [µM] | IC50 [4] [µM] | Activity [5] | IC50 [6] [µM] | Activity [7] [%] | IC50 [8] [µM] | Activity [9] [%] | IC50 [10] [µM] | Activity [11] [%] | Activity [12] [%] | Activity [13] | Activity [14] [%] | Activity [15] [%] | Activity [16] | Activity [17] [%] | Activity [18] [%]
1 | C[C@H](CC[C@@H](C)[C@H]1CC[C@H]2[C@@H]3CC(=O)C4=CC(=O)CC[C@]4(C)[C@H]3CC[C@]12C)[C@@H]1C[C@H]1C | 8.4 | 21.85 | 19.9 | 22.1 | Active | 16.2 | 11.19 | 48.2 | 48.83 | 17.8 |  |  |  |  |  |  |  | 
2 | CC(CCC(C)C1CCC2C3CC4OC45CC(O)CCC5(C)C3CCC12C)C1CC1C (stereo unspecified) | 9.8 |  | 21.3 | 19.9 |  | 22.6 |  | 69.9 |  | 19.4 | 11.8 | 51.33 | Active | 24.92 |  |  |  | 
3 | O=C1c2c(O)ccc(O)c2C(=O)c2c(NCCNCCO)ccc(NCCNCCO)c21 [MITOXANTRONE] | 8 |  | 6.3 | 6.2 |  | 9.8 |  | 8.7 |  | 7.1 |  |  |  |  |  |  |  | 
4 | C[C@H](CC[C@@H](C)[C@H]1CC[C@H]2[C@@H]3CC=C4C[C@@H](O)CC[C@]4(C)[C@H]3CC[C@]12C)[C@@H]1C[C@H]1C [PETROSTEROL] | 11.5 |  | 21.5 | 18.7 |  | 19.8 |  | 46.5 |  | 16.4 |  |  |  |  | 27.4 | Active | 52.58 | 12.61
